CHRM5 PAM – potentiates acetylcholine response at human M5 receptor; P08912; CHO-K1 hM5, Fluo-8 calcium, ACh EC20 PAM; 0% = ACh EC20, 100% = ACh EC100; activation, % at 3 µM; 360,000 tested, 0.3% active; AID 624038;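 active means activation above the run cutoff, the mean activation of all test compounds plus 3 SD, cut at about 18% in these data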
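Assay system: CHO-K1 hM5 cells / Incubation: Fluo-8 loading 80 min at 37 °C plus 30 min room temperature / Technique: Fluo-8 calcium dye fluorescence, kinetic read / Repeats: single replicate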
CHRM5 antagonist – CHRM5 antagonism in calcium assay | 360,000 tested, 0.59% active | P08912 | inhibition, % at 3 µM | AID 624040 | CHO-hM5 cells, Fluo-8 calcium fluorescence, ACh EC80;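 active means inhibition above a per-plate cutoff, the mean of that plate's test compounds plus 3 SD, cut at about 27% in these data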
CHRM5 agonist – CHRM5 agonism in calcium assay. P08912. CHO-K1 hM5 cells, Fluo-8 calcium fluorescence; 0% DMSO wells, 100% maximal acetylcholine response. activation, % at 3 µM. 360,000 tested, 0.19% active;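 active means activation above the run's mean over test compounds plus 3 SD, cut at about 23% in these data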;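 further: signal is peak over basal fluorescence ratio across the kinetic read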
M4 ag – agonists of human muscarinic M4 receptor (CHRM4); 360,000 tested, 0.14% active; activation, % at 3 µM; CHO-K1 hM4/Gqi5, Fluo-8 calcium fluorescence; vehicle 0%, full acetylcholine response 100%; AID 624127;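 active means activation above the run mean over all test wells plus 3 SD, cut at about 32% in these data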;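 further: peak over basal fluorescence ratio per well then scaled between controls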
Target sequence (P08173 whole entry, looked up): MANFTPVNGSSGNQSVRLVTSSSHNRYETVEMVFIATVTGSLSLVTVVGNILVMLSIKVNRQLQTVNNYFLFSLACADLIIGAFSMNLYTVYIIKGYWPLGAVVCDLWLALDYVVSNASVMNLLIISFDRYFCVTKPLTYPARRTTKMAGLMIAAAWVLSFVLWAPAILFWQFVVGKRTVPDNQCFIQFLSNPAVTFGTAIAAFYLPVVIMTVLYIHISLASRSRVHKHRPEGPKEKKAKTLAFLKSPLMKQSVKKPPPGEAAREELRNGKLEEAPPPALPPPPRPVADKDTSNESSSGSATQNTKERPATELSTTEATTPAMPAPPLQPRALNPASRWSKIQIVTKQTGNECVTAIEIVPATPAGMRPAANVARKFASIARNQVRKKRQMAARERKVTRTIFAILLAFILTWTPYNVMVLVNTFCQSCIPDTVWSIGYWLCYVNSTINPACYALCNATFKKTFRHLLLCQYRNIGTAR
CHRM4 PAM – potentiates acetylcholine response at human M4 receptor | CHO-K1 hM4/Gqi5, Fluo-8 calcium fluorescence, ACh EC20; 0% = ACh EC20, 100% = maximal ACh | P08173 | 360,000 tested, 0.4% active | AID 624126 | activation, % at 3 µM;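 active means activation above its plate's cutoff, the mean activation of sample wells plus 3 SD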
M4 antag – blocks acetylcholine activation of human M4 receptor. CHO-hM4 cells, ACh EC80, Fluo-8 calcium fluorescence. P08173. inhibition, % at 3 µM. 360,000 tested, 0.73% active;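 active means inhibition above its plate's cutoff, the mean inhibition of sample wells plus 3 SD, cut at about 27% in these data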
Numbers stand for hits. Sampled rows, rich in hits. Any-hit rate of the full collection: about 1.8%.

What do the screens show for `OC(CC#CCN1CCCC1)(c1ccccc1)c1ccccc1`?
CHRM5 PAM: inactive; CHRM5 antagonist: 58; CHRM5 agonist: inactive; M4 ag: inactive; CHRM4 PAM: inactive; M4 antag: 88

What do the screens show for `C/C(=N/NC(=O)c1ccncc1)c1ccc(NC(=O)c2ccc(Cl)cc2Cl)cc1`?
CHRM5 PAM: inactive; CHRM5 antagonist: inactive; CHRM5 agonist: inactive; M4 ag: inactive; CHRM4 PAM: inactive; M4 antag: inactive

What do the screens show for `S=C(NCCc1ccc(Cl)cc1)Nc1ccc(Cl)cc1Cl`?
CHRM5 PAM: inactive; CHRM5 antagonist: 35; CHRM5 agonist: inactive; M4 ag: inactive; CHRM4 PAM: inactive; M4 antag: inactive

How did COc1ccc([C@H]2CC(=O)C[C@@H](CCn3cc(C(C)C)nn3)O2)cc1 do in these assays?
CHRM5 PAM: inactive; CHRM5 antagonist: inactive; CHRM5 agonist: inactive; M4 ag: inactive; CHRM4 PAM: inactive; M4 antag: inactive

Results for C[C@H]1CN(c2ccccc2)C(=O)[C@@H]1CC(=O)Nc1ccc(Br)cc1 ?
CHRM5 PAM: inactive; CHRM5 antagonist: 27.4; CHRM5 agonist: inactive; M4 ag: inactive; CHRM4 PAM: inactive; M4 antag: inactive

What do the screens show for `C=CCN1C(=O)C(=Cc2ccc3c(c2)CCC3)SC1=S`?
CHRM5 PAM: inactive; CHRM5 antagonist: inactive; CHRM5 agonist: inactive; M4 ag: inactive; CHRM4 PAM: inactive; M4 antag: inactive

Results for COc1cc(/C=C2\SC(=Nc3ccccc3)NC2=O)cc(Cl)c1O ?
CHRM5 PAM: inactive; CHRM5 antagonist: 45.4; CHRM5 agonist: 64.4; M4 ag: 83.5; CHRM4 PAM: inactive; M4 antag: 44.0

Results for NC(=O)c1nc(C(=O)N2CCN(c3ccccc3)CC2)c2ccccc2n1 ?
CHRM5 PAM: 20; CHRM5 antagonist: inactive; CHRM5 agonist: inactive; M4 ag: inactive; CHRM4 PAM: inactive; M4 antag: inactive

Results for CN1CCN(NC(=O)c2ccc(Cl)cc2Cl)CC1 ?
CHRM5 PAM: inactive; CHRM5 antagonist: inactive; CHRM5 agonist: inactive; M4 ag: inactive; CHRM4 PAM: inactive; M4 antag: inactive

How did CCOc1ccc(NC(=O)C2CCC(C)(C(=O)O)C2(C)C)cc1 (stereo not given) do in these assays?
CHRM5 PAM: inactive; CHRM5 antagonist: inactive; CHRM5 agonist: inactive; M4 ag: inactive; CHRM4 PAM: inactive; M4 antag: inactive

How did Cc1ccccc1NC(=O)CNC(=O)N1CC(=O)Nc2ccccc21 do in these assays?
CHRM5 PAM: inactive; CHRM5 antagonist: inactive; CHRM5 agonist: inactive; M4 ag: inactive; CHRM4 PAM: inactive; M4 antag: inactive

How did CCOC(=O)C1CCN(C(=O)COC(=O)/C=C/c2cccc(OC)c2OC)CC1 do in these assays?
CHRM5 PAM: inactive; CHRM5 antagonist: inactive; CHRM5 agonist: 24; M4 ag: inactive; CHRM4 PAM: inactive; M4 antag: inactive

What do the screens show for `COc1ccc(C(=O)Nc2ccc(N3CCCCCC3)cc2)cc1S(=O)(=O)N1CCOCC1`?
CHRM5 PAM: inactive; CHRM5 antagonist: inactive; CHRM5 agonist: inactive; M4 ag: inactive; CHRM4 PAM: inactive; M4 antag: inactive

What do the screens show for `O=C(c1ccc(Cl)s1)N1CCN(C23CC4CC(CC(C4)C2)C3)CC1`?
CHRM5 PAM: inactive; CHRM5 antagonist: inactive; CHRM5 agonist: inactive; M4 ag: inactive; CHRM4 PAM: inactive; M4 antag: inactive

How did CCOC(=O)C1CCN(C(C)=C2C(=O)c3ccccc3C2=O)CC1 do in these assays?
CHRM5 PAM: inactive; CHRM5 antagonist: inactive; CHRM5 agonist: inactive; M4 ag: inactive; CHRM4 PAM: 17; M4 antag: inactive

How did Cc1cccc(N2CCN(C(=O)CCn3c(=S)[nH]c4cc5c(cc4c3=O)OCO5)CC2C)c1 (stereo not given) do in these assays?
CHRM5 PAM: inactive; CHRM5 antagonist: inactive; CHRM5 agonist: inactive; M4 ag: inactive; CHRM4 PAM: 30.9; M4 antag: 40.0

How did O=C(NCC1CCN(Cc2ccc(Cl)cc2)CC1)C1CCCN(c2ncnc3c2nc2n3CCCCC2)C1 (stereo not given) do in these assays?
CHRM5 PAM: inactive; CHRM5 antagonist: inactive; CHRM5 agonist: inactive; M4 ag: inactive; CHRM4 PAM: inactive; M4 antag: 83.8
